Screening data deposited in PubChem by several laboratories.
Only some compounds are listed: those with a hit (about 1.6% of all), similar ones and a draw of the others.
ARFGAP1 inh = rat ARFGAP1 inhibition. Q62848. Arfgap1-stimulated ARF1 GTP hydrolysis, GDP FP detection. inhibition, % at 16.5 µM. 360,000 tested, 0.26% active. AID 651572;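 active = inhibition above a per-plate limit, mean inhibition of low control wells plus 3 SD, cut at about 25% in these data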;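 also: 0% = DMSO wells with enzyme and 100% = wells lacking Arfgap1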
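Assay system: Rat Arfgap1 GAP domain (His6, aa 1-136), purified enzyme | Buffer or medium: HEPES 25 mM pH 7.5, NaCl 150 mM, MgCl2, DTT | Schedule: GTP hydrolysis reaction 2 h at 25 °C | Signal: FP of antibody-bound GDP Alexa 633 tracer, ex 620/em 688 nm | Measure: Percent inhibition of Arfgap1-stimulated GTP hydrolysis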
H9c2 protect = myocardial damage modulation in H9c2 cells. 360,000 tested, 0.63% active. H9c2 cardiomyocytes, H2O2 injury protection, ATPLite, 2 h. protection from H2O2 cell death, % at 20 µM;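 active = compounds giving at least 50% protection of heart cells from peroxide-induced death in the single-dose screen, raw or plate-pattern-corrected value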;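 also: 0% = DMSO wells with peroxide and 100% = DMSO wells without peroxide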
ASAP1 GAP inh = blocks human ASAP1-stimulated Arf1 GTP hydrolysis. Q9ULH1. GDP FP detection. inhibition, % at 16.5 µM. 360,000 tested, 0.19% active. AID 624377; in the data active = inhibition above about 25%;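 also: 0% = vehicle with enzyme and substrate and 100% = no enzyme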
Neddylation inh = inhibitors of human cullin neddylation; TR-FRET cullin neddylation, biochemical; inhibition, % at 25 µM; 360,000 tested, 0.58% active; in the data active = inhibition above about 36%
Target sequence (P61081 whole entry, looked up): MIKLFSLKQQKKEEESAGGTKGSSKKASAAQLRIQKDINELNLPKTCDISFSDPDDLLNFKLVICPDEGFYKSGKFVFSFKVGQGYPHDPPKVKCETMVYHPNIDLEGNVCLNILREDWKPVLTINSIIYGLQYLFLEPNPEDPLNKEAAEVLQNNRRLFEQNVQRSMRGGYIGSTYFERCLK
Target sequence (Q13564 whole entry, looked up): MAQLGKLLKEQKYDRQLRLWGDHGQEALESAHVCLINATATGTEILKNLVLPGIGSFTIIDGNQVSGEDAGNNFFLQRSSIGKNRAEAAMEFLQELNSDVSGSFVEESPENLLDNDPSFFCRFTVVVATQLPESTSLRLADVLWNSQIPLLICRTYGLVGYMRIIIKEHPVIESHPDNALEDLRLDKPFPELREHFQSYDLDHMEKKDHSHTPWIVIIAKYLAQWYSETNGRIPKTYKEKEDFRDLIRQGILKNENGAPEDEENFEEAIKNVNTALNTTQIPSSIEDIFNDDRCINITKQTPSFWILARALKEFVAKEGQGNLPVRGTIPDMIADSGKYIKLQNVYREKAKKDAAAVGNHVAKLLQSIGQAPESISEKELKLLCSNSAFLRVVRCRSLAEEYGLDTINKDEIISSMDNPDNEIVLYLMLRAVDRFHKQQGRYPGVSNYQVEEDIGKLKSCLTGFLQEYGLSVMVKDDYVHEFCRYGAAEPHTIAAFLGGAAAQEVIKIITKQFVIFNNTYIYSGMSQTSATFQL
Numbers without * were called inactive; · = no result given.

SMILES	ARFGAP1 inh	H9c2 protect	ASAP1 GAP inh	Neddylation inh
Cc1ccc(C(=O)Nc2nnc([C@H]3C[C@H](O)[C@@H](CO)O3)s2)cc1	6.5	1.9	7.6	-0.1
Oc1ccc2ccccc2c1CN1CCOCC1	8.1	-0.5	-6.6	27.2
COc1ccc(OC)c(NC(=O)c2sc3ncnc(N4CCN(c5ccccn5)CC4)c3c2C)c1	·	86.5*	·	28.4
CCOc1ccc(NC(=O)c2cc3c(=O)n(C)c4ccccc4c3n2C)cc1	-1.0	66.4*	-7.3	37.3
COc1cccc(/C=N/NC(=O)c2ccc3nc[nH]c3c2)c1O	8.2	-4.5	-8.2	-5.4
c1cncc(-c2nc(NCC3COc4ccccc4O3)c3ccccc3n2)c1 (stereo not drawn)	17.3	51.7*	0.0	-4.5
CCC(=O)N1CCN(c2ccccc2NC(=O)c2ccc(-c3cccc([N+](=O)[O-])c3)o2)CC1	-5.3	107.1*	-3.6	-9.2
O=S(=O)(c1ccc(Cl)cc1)c1cc(O)ccc1O	4.3	56.5*	11.2	12.6
CCOc1ccccc1N1CC(O)=C(c2nc3ccccc3s2)C1=N	2.2	95.2*	-6.0	22.4
COc1cccc(-c2cc3nc(-c4ccccc4)cc(N4CCN(C(=O)c5ccoc5)CC4)n3n2)c1	13.6	33.2	-1.7	-47.0
O=C(O)c1nn(CC(=O)N2CCN(c3ccccc3)CC2)c(=O)c2ccccc12	-6.7	66.3*	14.8	-9.9
O=C(COc1ccccc1[N+](=O)[O-])Nc1ccc(N2CCN(C(=O)c3cccs3)CC2)cc1	-2.5	65.9*	-14.5	-37.8
COC(=O)[C@@]12CCCCN1[C@H](c1ccc(-c3cc(C(C)=O)cs3)cc1)[C@H]1C(=O)N(C)C(=O)[C@H]12	-0.2	56.1*	-0.3	-67.5
CN1CCc2nc3ccccc3c(C(=O)OCC(=O)N(CCC#N)c3ccccc3)c2C1	1.7	58.3*	18.5	·
Cc1nnc2c(N3CCN(C(=O)c4ccco4)CC3)nc3ccccc3n12	14.9	23.0	0.6	2.6
CCOC(=O)c1oc2ccccc2c1NC(=O)c1cccc(OC)c1	8.2	2.5	-0.8	25.1
N/C(=N\NS(=O)(=O)c1ccc(Cl)cc1)c1ccccn1	-6.6	-6.1	-3.0	17.0
COc1ccc(-c2csc(NC(=O)CCCc3nc4ccccc4c(=O)[nH]3)n2)cc1OC	5.2	90.8*	-6.7	4.0
COC(=O)[C@@H](N)Cc1ccc(O)c(O)c1	5.3	58.5*	8.8	-107.4
COc1ccccc1/C=C/C(=O)NCC(=O)N/N=C/c1cc(Br)ccc1OC	2.4	98.3*	-7.8	6.9
COC(=O)[C@]12C[C@H](CC(=O)NCCCN3CCCC3=O)C(=O)N(Cc3ccccc3)C1=C[C@H](C(C)C)O[C@@H]2C1CC1	8.7	·	-3.5	·
Cn1c(-n2c(CCCN3C(=O)c4ccccc4C3=O)nc3ccccc3c2=O)nc2ccccc21	-7.9	101.3*	-1.6	-70.7
CSc1nsc(SC)c1C(=O)N1CCN(S(=O)(=O)c2ccc(C)cc2)C1C (stereo not drawn)	-2.4	37.1	-1.2	2.6
COCC1CCN(C(=O)c2cc(COc3cccc4cnccc34)on2)CC1	3.5	-14.7	6.2	55.3*
CCCCOC(=O)Cn1c(-c2ccccc2)nc2ccccc2c1=O	1.6	-4.5	-2.9	-6.9
SMILES	ARFGAP1 inh	H9c2 protect	ASAP1 GAP inh	Neddylation inh
O=C(CN1CCCCC1)Nc1nc(-c2ccc(F)c(F)c2)cs1	-5.0	54.7*	-3.9	1.9
CCn1c(NC(=O)/C=C/c2ccc(F)cc2)nc2ccccc21	-5.5	74.5*	-3.7	4.0
Cc1ccc(O)c(NC(=O)CSc2n[nH]c(-c3ccccc3)n2)c1	1.8	-8.1	5.2	3.8
Fc1ccc(-c2ccc3c(n2)CCCN3Cc2ccccc2C(F)(F)F)cc1	6.7	·	16.3	·
CCOC(=O)C1=CC[C@@H](c2ccccc2)C(C#N)(C#N)[C@H]1/C=C/c1ccccc1	12.8	·	-1.7	·
CCOc1ccccc1N(C(=O)c1snc(C(N)=O)c1N)C(C(=O)NCc1ccccc1)c1ccc(O)cc1 (stereo not drawn)	20.2	2.3	5.6	42.4*
O=C(Nc1nc2n(n1)C(c1ccccc1)CC(c1ccc(Cl)cc1)N2)c1ccco1 (stereo not drawn)	10.2	6.4	24.4	0.1
COc1cc(NC(=O)Nc2nc(C(N)C3CCCCC3)cs2)cc(OC)c1OC (stereo not drawn)	-1.3	-8.8	10.6	-3.9
Cc1nn(C)cc1C(C(=O)NC1CCCCC1)N(C(=O)Cc1cccs1)c1ccc(Cl)cc1 (stereo not drawn)	1.5	54.7*	-4.2	3.3
Cc1cc(C)c(C)c(S(=O)(=O)N2CCN(C(=O)c3cc(=O)[nH]c4ccccc34)CC2)c1C	-2.2	78.6*	4.0	17.9
Cn1c(=O)n(C)c2cc(N3CCCCC3)c(NC(=O)c3ccccc3)cc21	-2.7	13.3	5.4	6.7
